Source: ChEMBL document CHEMBL1130336, “Polyanion inhibitors of human immunodeficiency virus and other viruses. 6. Micelle-like anti-HIV polyanionic compounds based on a carbohydrate core” (J Med Chem, 1997)

Legend:
CEM-4 [1] = experiment: Concentration required to reduce the viability of uninfected CEM-4 cells by 50%; format: functional; conditions: Homo sapiens
How it was run: (§1)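 Cytotoxicity in uninfected CEM-4 or MT-4 cells, measured as inhibition of cell growth. The value is the concentration that lowers viability by 50%.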

CEM-4 [2] = experiment: Inhibitory concentration required to inhibit HIV-induced cytopathicity in CEM-4 cells by 50%; format: functional, cell-based; conditions: Homo sapiens
How it was run: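 CEM-4 cells infected with HIV-1 (strain HTLV-III_B/LAI). The end point is 50% inhibition of HIV-induced cytopathicity.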

E6SM [3] = experiment: Concentration required to cause a microscopically detectable alteration of normal E6SM cell morphology; format: functional, cell-based; conditions: Homo sapiens, read-out: IC50
How it was run: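 Minimum cytotoxic concentration, read microscopically as the level that causes a detectable alteration of normal cell morphology.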

E6SM [4] = experiment: Concentration required to reduce herpes simplex virus-1TK( B2006) inducted cytopathicity by 50% (E6SM cells); format: functional, cell-based; conditions: Homo sapiens
How it was run: (§2)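 Virus was added in the presence of compound, and the cells were incubated until cytopathic effect was scored. The value is the concentration that reduces virus-induced CPE by 50%.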

E6SM [5] = experiment: Concentration required to reduce herpes simplex virus-1TK (F) inducted cytopathicity by 50% (E6SM cells); format: functional, cell-based; conditions: Homo sapiens; how it was run: as §2
E6SM [6] = experiment: Concentration required to reduce herpes simplex virus-1TK (KOS) inducted cytopathicity by 50% (E6SM cells); format: functional, cell-based; conditions: Homo sapiens; how it was run: as §2
E6SM [7] = experiment: Concentration required to reduce herpes simplex virus-1TK (McIntyre) inducted cytopathicity by 50% (E6SM cells); format: functional, cell-based; conditions: Homo sapiens; how it was run: as §2
E6SM [8] = experiment: Concentration required to reduce herpes simplex virus-1TK (VMW1837) inducted cytopathicity by 50% (E6SM cells); format: functional, cell-based; conditions: Homo sapiens; how it was run: as §2
E6SM [9] = experiment: Concentration required to reduce herpes simplex virus-2(196) inducted cytopathicity by 50% (E6SM cells); format: functional, cell-based; conditions: Homo sapiens; how it was run: as §2
E6SM [10] = experiment: Concentration required to reduce herpes simplex virus-2(G) inducted cytopathicity by 50% (E6SM cells); format: functional, cell-based; conditions: Homo sapiens; how it was run: as §2
Vaccinia virus = experiment: Concentration required to reduce vaccinia virus-inducted cytopathicity by 50% (E6SM cells); format: functional, organism-based, Orthopoxvirus vaccinia; conditions: Orthopoxvirus vaccinia, E6SM
[11] = test system: Human immunodeficiency virus 1; experiment: Concentration required to inhibit by 50% human immunodeficiency virus-1 induced syncytium formation upon coculturing persistently HIV-infected HUT-78 cells with MOLT-4 cells; format: functional, organism-based; conditions: Human immunodeficiency virus 1, MOLT-4
How it was run: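 MOLT-4 (clone 8) cells at 1 × 10^6 cells/mL, cocultured with an equal number of persistently infected HUT-78/HIV-1 or HUT-78/HIV-2 cells across a range of compound concentrations. Giant cells were counted under the microscope after 24 h of cocultivation. The value is the concentration giving 50% inhibition of syncytium formation.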

HEL [12] = experiment: Concentration required to inhibit HEL cell growth by 50%; format: functional, cell-based; conditions: Homo sapiens
HEL [13] = experiment: Concentration required to reduce human cytomegalo virus(AD-169) inducted cytopathicity by 50% (HEL cells); format: functional, cell-based; how it was run: as §2
HEL [14] = experiment: Concentration required to reduce human cytomegalo virus(Davis) inducted cytopathicity by 50% (HEL cells); format: functional, cell-based; how it was run: as §2
HeLa [15] = experiment: Concentration required to reduce Coxsackie virus-inducted cytopathicity by 50% (HeLa cells); format: functional, cell-based; conditions: Homo sapiens
HeLa [16] = experiment: Concentration required to reduce polio-1 virus-inducted cytopathicity by 50% (HeLa cells); format: functional, cell-based; conditions: Homo sapiens
HeLa [17] = experiment: Concentration required to reduce vesicular stomatitis virus-inducted cytopathicity by 50% (HeLa cells); format: functional, cell-based; conditions: Homo sapiens
MT4 [18] = experiment: Concentration required to reduce the viability of uninfected MT-4 cells by 50%; format: functional; conditions: Homo sapiens; how it was run: as §1
MT4 [19] = experiment: Concentration required to inhibit human immunodeficiency virus-2 induced cytopathicity in MT-4 cells by 50%; format: functional, cell-based
How it was run: (§3)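 MT-4 cells infected with HIV-1 (strain HTLV-III_B/LAI) or HIV-2 (strain LAV_ROD). The end point is 50% inhibition of virus-induced cytopathicity.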

Vero [20] = experiment: Concentration required to cause a microscopically detectable alteration of normal Vero cell morphology; format: functional, cell-based; conditions: Chlorocebus sabaeus
Vero [21] = experiment: Concentration required to reduce Coxsackie virus-inducted cytopathicity by 50% (Vero cells); format: functional, cell-based; conditions: Chlorocebus sabaeus
Vero [22] = experiment: Concentration required to reduce Junin virus-inducted cytopathicity by 50% (Vero cells); format: functional, cell-based; conditions: Chlorocebus sabaeus
Vero [23] = experiment: Concentration required to reduce forest virus-inducted cytopathicity by 50% (Vero cells); format: functional, cell-based; conditions: Chlorocebus sabaeus
Vero [24] = experiment: Concentration required to reduce Tacaribe virus-inducted cytopathicity by 50% (Vero cells); format: functional, cell-based; conditions: Chlorocebus sabaeus
Vero [25] = experiment: Concentration required to reduce parainfluenza-3 virus-inducted cytopathicity by 50% (Vero cells); format: functional, cell-based; conditions: Chlorocebus sabaeus
Vero [26] = experiment: Concentration required to reduce reovirus-1 inducted cytopathicity by 50% (Vero cells); format: functional, cell-based; conditions: Chlorocebus sabaeus
Vero [27] = experiment: Concentration required to reduce sindbis virus-inducted cytopathicity by 50% (Vero cells); format: functional, cell-based; conditions: Chlorocebus sabaeus
MT4 [28] = experiment: Concentration required to inhibit human immunodeficiency virus-1 induced cytopathicity in MT-4 cells by 50%; format: functional, cell-based; how it was run: as §3
E6SM [29] = experiment: Concentration required to reduce herpes simplex virus-2(Lyons) inducted cytopathicity by 50% (E6SM cells); format: functional, cell-based; conditions: Homo sapiens; how it was run: as §2
HeLa [30] = experiment: Concentration required to cause a microscopically detectable alteration of normal Hela cell morphology; format: functional, cell-based; conditions: Homo sapiens
[31] = test system: Human immunodeficiency virus 2; experiment: Concentration required to inhibit by 50% human immunodeficiency virus-2 induced syncytium formation upon coculturing persistently HIV-infected HUT-78 cells with MOLT-4 cells; conditions: HUT-78, MOLT-4

Row | Compound | CC50 (CEM-4 [1]) [µM] | IC50 (CEM-4 [2]) [µM] | minimum cytotoxic concentration (E6SM [3]) [µM] | IC50 (E6SM [4]) [µM] | IC50 (E6SM [5]) [µM] | IC50 (E6SM [6]) [µM] | IC50 (E6SM [7]) [µM] | IC50 (E6SM [8]) [µM] | IC50 (E6SM [9]) [µM] | IC50 (E6SM [10]) [µM] | IC50 (Vaccinia virus) [µM] | IC50 [11] [µM] | IC50 (HEL [12]) [µM] | IC50 (HeLa [15]) [µM] | IC50 (HeLa [16]) [µM] | IC50 (HeLa [17]) [µM] | CC50 (MT4 [18]) [µM] | IC50 (MT4 [19]) [µM] | IC50 (Vero [20]) [µM] | IC50 (Vero [21]) [µM] | other results
1 | O=C(O)CCSCCCOC[C@H]1O[C@@H](OCCCSCCC(=O)O)[C@H](OCCCSCCC(=O)O)[C@@H](OCCCSCCC(=O)O)[C@@H]1OCCCSCCC(=O)O | > 98 | > 98 |  |  |  |  |  |  |  |  |  |  |  |  |  |  |  |  |  |  | 
2 | O=C(O)CC(SCCCOC[C@H]1O[C@@H](OCCCSC(CC(=O)O)C(=O)O)[C@H](OCCCSC(CC(=O)O)C(=O)O)[C@@H](OCCCSC(CC(=O)O)C(=O)O)[C@@H]1OCCCSC(CC(=O)O)C(=O)O)C(=O)O (stereo partly specified) | > 74 | > 74 | > 296 | > 296 | > 296 | > 296 | > 296 | > 296 | > 296 | > 296 | > 296 | > 185 | > 37 | > 148 | > 148 | > 148 | > 185 | > 185 | > 148 | > 148 | IC50 (HEL [13]): > 37 µM; IC50 (HEL [14]): > 37 µM; IC50 (Vero [22]): > 37 µM; IC50 (Vero [23]): > 148 µM; IC50 (Vero [24]): > 37 µM; IC50 (Vero [25]): > 148 µM; IC50 (Vero [26]): > 148 µM; IC50 (Vero [27]): > 148 µM; IC50 (MT4 [28]): 85.9 µM; IC50 (E6SM [29]): > 296 µM
3 | CO[C@H]1O[C@H](COCCCSCC(=O)O)[C@@H](OCCCSCC(=O)O)[C@@H](OCCCSCC(=O)O)[C@H]1OCCCSCC(=O)O | > 370 | > 370 |  |  |  |  |  |  |  |  |  |  |  |  |  |  |  |  |  |  | 
4 | O=C(O)CCSCCCOC[C@H]1O[C@@](COCCCSCCC(=O)O)(O[C@H]2O[C@H](COCCCSCCC(=O)O)[C@@H](OCCCSCCC(=O)O)[C@H](OCCCSCCC(=O)O)[C@H]2OCCCSCCC(=O)O)[C@@H](OCCCSCCC(=O)O)[C@@H]1OCCCSCCC(=O)O | > 59.3 | > 59.3 | > 237 | > 237 | > 237 | > 237 | > 237 | > 237 | > 237 | > 237 | > 237 | > 148 | > 30 | > 119 | > 119 | > 119 | > 148 | > 148 | > 119 | > 59 | IC50 (HeLa [30]): > 119 µM; IC50 (Vero [22]): > 12 µM; IC50 (Vero [23]): > 59 µM; IC50 (Vero [24]): > 12 µM; IC50 (Vero [25]): > 59 µM; IC50 (Vero [26]): > 59 µM; IC50 (Vero [27]): > 59 µM; IC50 (MT4 [28]): 29 µM; IC50 (E6SM [29]): > 119 µM; IC50 [31]: > 148 µM
5 | CO[C@H]1O[C@H](COCCCSCCC(=O)O)[C@@H](OCCCSCCC(=O)O)[C@@H](OCCCSCCC(=O)O)[C@H]1OCCCSCCC(=O)O | > 346 | > 346 |  |  |  |  |  |  |  |  |  |  |  |  |  |  |  |  |  |  | 
